Source: ChEMBL document CHEMBL5705886, “GSK1070916, a potent Aurora B/C kinase inhibitor with broad antitumor activity in tissue culture cells and human tumor xenograft models” (Mol Cancer Ther, 2009)
Activity calls are given as the source filed them. The rule behind the calls is not given here.

Experiments:
WiDr = test: Antiproliferative activity against human WiDr cells assessed as inhibition of cell viability measured for 6 to 7 days by cell titer glo assay; assay type: functional, cell-based
DLD-1 = test: Antiproliferative activity against human DLD-1 cells assessed as inhibition of cell viability measured for 6 to 7 days by cell titer glo assay; assay type: functional, cell-based
Method in brief: (§1)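 Tumor lines plated in recommended growth media, overnight at 37°C, 5% CO2, then given serial dilutions; a T=0 plate read with CellTiter-Glo at dosing. After 6–7 d of exposure, viability read by CellTiter-Glo luminescence. No-cell wells subtracted, data expressed as % of DMSO control.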

NCI-H630 = test: Antiproliferative activity against human NCI-H630 cells assessed as inhibition of cell viability measured for 6 to 7 days by cell titer glo assay; assay type: functional, cell-based
Method in brief: (§2)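 Cells seeded in recommended growth medium, held overnight at 37°C in 5% CO2, then exposed to serial dilutions of inhibitor for 6–7 d. A time-zero plate was read with CellTiter-Glo at dosing. Luminescent viability read at the end. No-cell wells subtracted as background, data expressed as percent of DMSO control.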

PC-3 = test: Antiproliferative activity against human PC-3 cells assessed as inhibition of cell viability measured for 6 to 7 days by cell titer glo assay; assay type: functional, cell-based; method in brief: as §2
SK-MEL-5 = test: Antiproliferative activity against human SK-MEL-5 cells assessed as inhibition of cell viability measured for 6 to 7 days by cell titer glo assay; assay type: functional, cell-based; method in brief: as §2
HEC-1B cell line = test: Antiproliferative activity against human HEC-1B cell line assessed as inhibition of cell viability measured for 6 to 7 days by cell titer glo assay; assay type: functional, cell-based; method in brief: as §1
RPMI-8226 = test: Antiproliferative activity against human RPMI-8226 cells assessed as inhibition of cell viability measured for 6 to 7 days by cell titer glo assay; assay type: functional, cell-based; method in brief: as §2
[1] = Antiproliferative activity against human CRO-AP5 cells assessed as inhibition of cell viability measured for 6 to 7 days by cell titer glo assay; assay type: functional, cell-based; method in brief: as §1
NU-DUL-1 = test: Antiproliferative activity against human NU-DUL-1 cells assessed as inhibition of cell viability measured for 6 to 7 days by cell titer glo assay; assay type: functional, cell-based; method in brief: as §2
SUD4 = test: Antiproliferative activity against human SU-DHL-4 cells assessed as inhibition of cell viability measured for 6 to 7 days by cell titer glo assay; assay type: functional, cell-based; method in brief: as §2
DOHH-2 = test: Antiproliferative activity against human DOHH-2 cells assessed as inhibition of cell viability measured for 6 to 7 days by cell titer glo assay; assay type: functional, cell-based; method in brief: as §1
Toledo = test: Antiproliferative activity against human Toledo cells assessed as inhibition of cell viability measured for 6 to 7 days by cell titer glo assay; assay type: functional, cell-based; method in brief: as §2
[2] = Antiproliferative activity against human BC1 cell line assessed as inhibition of cell viability measured for 6 to 7 days by cell titer glo assay; assay type: functional, cell-based; method in brief: as §1
BC-3 = test: Antiproliferative activity against human BC-3 cells assessed as inhibition of cell viability measured for 6 to 7 days by cell titer glo assay; assay type: functional, cell-based; method in brief: as §1
[3] = Antiproliferative activity against human BCP-1 cells assessed as inhibition of cell viability measured for 6 to 7 days by cell titer glo assay; assay type: functional, cell-based; method in brief: as §1
Rec1 = test: Antiproliferative activity against human REC1 cells assessed as inhibition of cell viability measured for 6 to 7 days by cell titer glo assay; assay type: functional, cell-based; method in brief: as §2
L-428 = test: Antiproliferative activity against human L-428 cells assessed as inhibition of cell viability measured for 6 to 7 days by cell titer glo assay; assay type: functional, cell-based
Method in brief: (§3)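 Cells seeded in recommended growth medium, incubated overnight at 37°C in 5% CO2, then exposed to serial dilutions of inhibitor for 6–7 d. A parallel plate was read with CellTiter-Glo at compound addition as a T=0 value. The luminescent viability readout had no-cell background subtracted and was expressed as % of DMSO control.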

ML-2 = test: Antiproliferative activity against human ML-2 cells assessed as inhibition of cell viability measured for 6 to 7 days by cell titer glo assay; assay type: functional, cell-based; method in brief: as §3
THP-1 = test: Antiproliferative activity against human THP-1 cells assessed as inhibition of cell viability measured for 6 to 7 days by cell titer glo assay; assay type: functional, cell-based; method in brief: as §2
HL-60 [4] = test: Antiproliferative activity against human HL-60 cells assessed as inhibition of cell viability measured for 6 to 7 days by cell titer glo assay; assay type: functional, cell-based; method in brief: as §3
[5] = Antiproliferative activity against human M-07e cells assessed as inhibition of cell viability measured for 6 to 7 days by cell titer glo assay; assay type: functional, cell-based; method in brief: as §3
HEL 92.1.7 = test: Antiproliferative activity against human HEL 92.1.7 cells assessed as inhibition of cell viability measured for 6 to 7 days by cell titer glo assay; assay type: functional, cell-based; method in brief: as §1
KCL-22 = test: Antiproliferative activity against human KCL-22 cells assessed as inhibition of cell viability measured for 6 to 7 days by cell titer glo assay; assay type: functional, cell-based; method in brief: as §3
CCRF-HSB-2 = test: Antiproliferative activity against human HSB-2 cells assessed as inhibition of cell viability measured for 6 to 7 days by cell titer glo assay; assay type: functional, cell-based; method in brief: as §3
A549 [6] = test: Effect on cell cycle distribution in human A549 cells assessed as increase in 4N DNA content at 2 to 5000 nM incubated for 24 to 72 hrs by flow cytometry based analysis; assay type: functional; conditions: dose 2-5000 nM, time 24-72 hrs
COLO 205 = test: Induction of apoptosis in human COLO 205 cells assessed as PARP cleavage at 10 nmol/L incubated for 24 hrs by Western blot analysis; assay type: functional, cell-based
A549 [7] = test: Induction of mitotic alteration in human A549 cells formation of unorganized chromosomes at 12 to 330 nmol/L incubated for 24 hrs by immunofluorescent microscopy based analysis; assay type: functional, cell-based; conditions: dose lower […], dose upper 330.0 nmol/L
A549 [8] = test: Induction of mitotic alteration in human A549 cells formation of multipolar spindles at 12 to 330 nmol/L incubated for 24 hrs by immunofluorescent microscopy based analysis; assay type: functional, cell-based; conditions: dose lower […], dose upper 330.0 nmol/L
[9] = Toxicity in SCID nude mouse xenografted with human K562 cells assessed as drug tolerance at 100 mg/kg, ip administered once daily for 5 consecutive days with 2 days off scheduled for 3 cycles measured upto 60 days; assay type: organism-based; conditions: in vivo, 1440 h, time < 60 day
[10] = Toxicity in SCID nude mouse xenografted with human HCT-116 cells assessed as body weight loss at 25 to 100 mg/kg, ip administered once daily for 5 consecutive days with 2 days off scheduled for 3 cycles measured upto 60 days relative to control; assay type: organism-based; conditions: in vivo, 1440 h, dose 25-100 mg/kg, time < 60 day
[11] = Toxicity in SCID nude mouse xenografted with human SW620 cells assessed as body weight loss at 25 to 100 mg/kg, ip administered once daily for 5 consecutive days with 2 days off scheduled for 3 cycles measured upto 60 days relative to control; assay type: organism-based, SW-620; conditions: in vivo, 1440 h, dose 25-100 mg/kg, time 60 day
HL-60 [12] = test: Antitumor activity in human HL-60 cells xenografted in SCID mouse assessed as median survival time at 50 mg/kg, ip administered once daily for 5 consecutive days with 2 days off scheduled for 2 cycles measured upto 120 days; assay type: functional; conditions: time <= 120 day
NCI-H460 = test: Antitumor activity in human NCI-H460 cells xenografted in nude mouse assessed as reduction in tumor growth at 25 to 100 mg/kg, ip administered once daily for 5 consecutive days with 2 days off scheduled for 3 cycles measured upto 60 days; conditions: dose 25-100 mg/kg, time 60.0 day

Compound `CCn1cc(-c2ccnc3[nH]c(-c4cccc(CN(C)C)c4)cc23)c(-c2ccc(NC(=O)N(C)C)cc2)n1` [GSK-1070916] has an EC50 (WiDr) of 3 nM, an EC50 (DLD-1) of 28 nM and an EC50 (NCI-H630) of 127 nM. The EC50 (PC-3) was 11 nM, the EC50 (SK-MEL-5) was 8 nM and the EC50 (HEC-1B cell line) was 4 nM. The EC50 (RPMI-8226) was 11 nM, the EC50 [1] was 3 nM and the EC50 (NU-DUL-1) was 4 nM. For the same compound, the EC50 (SUD4) was 5 nM, the EC50 (DOHH-2) was 14 nM and the EC50 (Toledo) was 15 nM. The EC50 [2] was 18 nM, the EC50 (BC-3) was 27 nM and the EC50 [3] was 31 nM. For the same compound, the EC50 (Rec1) was 77 nM, the EC50 (L-428) was 31 nM and the EC50 (ML-2) was 5 nM. For the same compound, the EC50 (THP-1) was 5 nM, the EC50 (HL-60 [4]) was 10 nM and the EC50 [5] was 13 nM. For the same compound, the EC50 (HEL 92.1.7) was 60 nM, the EC50 (KCL-22) was 5 nM and the EC50 (CCRF-HSB-2) was 3 nM. For the same compound, the Activity (A549 [6]) was “Active”, the Activity (COLO 205) was “Active” and the Activity (A549 [7]) was “Active”. The Activity (A549 [8]) was “Active”, the Activity [9] was “Toxic” and the Activity [10] was under 15%. The Activity [11] was under 15%, the MST (HL-60 [12]) was 83 days and the Activity (NCI-H460) was “inactive”.
